The values that follow come from ChEMBL document CHEMBL1125809, “Preparation and anticonvulsant activity of a series of functionalized alpha-heteroatom-substituted amino acids” (J Med Chem, 1991).

The structures appear in SMILES notation. Where “and” joins values, the source holds several entries; their conditions need not be identical. Equal entries are not always repeated. A value given as a limit tells only on which side of the number the result lay.

The first series deals with Mus musculus. Kind of series: Concentration required to prevent seizures upon intraperitoneal administration in mice in MES (maximal electroshock seizure) test. It is filed as functional.
Conditions: not given
The method, boiled down: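 Male CF-1 mice dosed ip with compound in 30% PEG 400 (one compound in acacia). Pilot groups of 4 mice per dose tested at 0.5, 1 and 4 h for protection against maximal electroshock seizures.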
Background: Protection in the maximal electroshock model is a classic sign of anticonvulsant action.
By ED50 is commonly meant the dose that gives a 50% effect, or the effect in half of the subjects. Consider `CC(=O)NC(NC(C)=O)C(=O)NCc1ccccc1`, for which the ED50 is <300 mg/kg and >100 mg/kg.

The series is the same for the next values; noted with them: Mus musculus, ip; read-out: ED50.
For the compound `CC(=O)NC(Sc1ccccc1)C(=O)NCc1ccccc1` (stereo unspecified), the ED50 was greater than 300 mg/kg.

Regarding `CC(=O)NC(N)C(=O)NCc1ccccc1` (stereo unspecified), the ED50 was 65.1 mg/kg.

In the case of `CC(=O)NC(C(=O)NCc1ccccc1)N1CCCO1` (stereo unspecified), the ED50 was found to be 31.4 mg/kg.

For `CC(=O)NC(C(=O)NCc1ccccc1)[N+](C)(C)C.F[B-](F)(F)F` (stereo unspecified), the ED50 is greater than 100 mg/kg.

Turning to `CC(=O)NC(NC(=O)C(F)(F)F)C(=O)NCc1ccccc1` (stereo unspecified), the ED50 is greater than 300 mg/kg.

As for `CC(=O)NC(Nc1cc[nH]n1)C(=O)NCc1ccccc1` (stereo unspecified), the ED50 is 100 mg/kg.

As for `CON(C)C(NC(C)=O)C(=O)NCc1ccccc1` (stereo unspecified), the ED50 stood at 6.7 mg/kg.

On to `CC(=O)NC(Nc1ccccc1)C(=O)NCc1ccccc1` (stereo unspecified), for which the ED50 was greater than 300 mg/kg.

Turning to `CC(=O)NC(C(=O)NCc1ccccc1)N(C)O` (stereo unspecified), the ED50 worked out at 30 mg/kg.

Consider `CC[S+]([O-])C(NC(C)=O)C(=O)NCc1ccccc1` (stereo unspecified), for which the ED50 is greater than 100 mg/kg.

`CC(=O)NC(NNc1ccccc1)C(=O)NCc1ccccc1` (stereo unspecified): the ED50 worked out at 100 mg/kg.

For the compound `CC(=O)NC(C(=O)NCc1ccccc1)N(C)C` (stereo unspecified), the ED50 came out at 45.3 mg/kg.

For the compound `CCOC(NC(C)=O)C(=O)NCc1ccccc1` (stereo unspecified), the ED50 amounted to 62 mg/kg.

For `CC(=O)NC(O)C(=O)NCc1ccccc1` (stereo unspecified), the ED50 amounted to 80.1 mg/kg.

For `CC(=O)NC(Oc1ccccc1)C(=O)NCc1ccccc1` (stereo unspecified), the median effective dose (ED50) is greater than 100 mg/kg.

Turning to `CC(=O)NC(NNC(=O)OCc1ccccc1)C(=O)NCc1ccccc1` (stereo unspecified), the ED50 came to 55.6 mg/kg.

As to `CC(=O)NC(NO)C(=O)NCc1ccccc1` (stereo unspecified), the ED50 was found to be 100 mg/kg.

As to `CONC(NC(C)=O)C(=O)NCc1ccccc1` (stereo unspecified), the ED50 turned out to be 6.2 mg/kg.

`CCS(=O)(=O)C(NC(C)=O)C(=O)NCc1ccccc1` (stereo unspecified): the ED50 is greater than 100 mg/kg.

Take `CSC(NC(C)=O)C(=O)NCc1ccccc1` (stereo unspecified): the ED50 is greater than 100 mg/kg.

System in a further series: not listed separately
Kind of series: (§1) Neurotoxic dose (TD50) from horizontal screen in mice. Conditions: mouse, in vivo. It is filed as toxicity, organism-based. The method, boiled down:
(§2)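 Male CF-1 mice, ip dosing in 30% PEG 400 unless otherwise noted. Trained mice are placed on a 13 × 13 cm no. 4 mesh wire screen on a vertical rod, which is rotated 180°. Impairment is scored as failure to climb to the top within 1 min. TD50 comes from a dose-response at the time of peak anticonvulsant activity, with 3–4 doses and 12 mice/dose. Some entries used the rotorod instead.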
A word on the TD50: it is the dose at which the toxic effect under study appears in half of the subjects. High values mean harm only at a large dose, low ones harm at a small dose. `CON(C)C(NC(C)=O)C(=O)NCc1ccccc1` (stereo unspecified) returned a TD50 of 50.5 mg/kg.

Compound `CCOC(NC(C)=O)C(=O)NCc1ccccc1` (stereo unspecified) returned a TD50 greater than 112 mg/kg.

For the compound `CONC(NC(C)=O)C(=O)NCc1ccccc1` (stereo unspecified), the TD50 amounted to 46 mg/kg.

Compound `CC(=O)NC(C(=O)NCc1ccccc1)c1ccco1` (stereo unspecified) yielded a TD50 of 40 mg/kg.

The species named for the next series is Mus musculus. Described as §1. It is filed as toxicity, organism-based. The conditions noted are these: in vivo. The gist of the method: as §2
Turning to `COC(NC(C)=O)C(=O)NCc1ccccc1` (stereo unspecified), the TD50 is > 100 mg/kg and < 300 mg/kg.
